Results of several laboratories.
Lines come from different studies, so protocols differ.
Target: Serine/threonine-protein kinase PAK 4 (PAK4, Homo sapiens, UniProt O96013)

| SMILES | test | setting | measurement | value |
| --- | --- | --- | --- | --- |
| O=C1NC(c2ccccn2)Sc2ccccc21 (stereo not shown) | cell-free assay, competition with immobilised ligand | 1 µM | remaining binding | 84% |
| COc1cc(Nc2cnc(C#N)c(O[C@H](C)CN(C)C)n2)ncc1-c1cnn(C)c1 | enzyme activity, inhibitor, radiometric | 10 µM | remaining activity | 70% |
| NS(=O)(=O)c1cc(NC(=O)C2(c3ccccc3Cl)CC2)ccc1Oc1cccc(Cl)c1 | cell-free assay, competition with immobilised ligand | 1 µM | remaining binding | 74% |
| Cn1c(=O)n(-c2ccc(C(C)(C)C#N)cc2)c2c3cc(-c4cnc5ccccc5c4)ccc3ncc21 | enzyme activity, inhibitor | 10 µM | remaining activity | 87% |
| CCN(CC)c1ccc(C2=NNC(=O)CC2C)cc1[N+](=O)[O-] (stereo not shown) | enzyme activity, inhibitor | 10 µM | remaining activity | 98% |
| COc1cc(-c2cn(C3CCc4c(F)cccc4N(CC(F)(F)F)C3=O)nn2)ccc1-n1cnc(C)c1 (stereo not shown) | cell-free assay, competition with immobilised ligand | 1 µM | remaining binding | 99% |
| Oc1ccc(-c2nc(-c3ccncc3)c(-c3ccc(F)cc3)[nH]2)cc1 | cell-free assay | 0.5 µM | remaining signal | 98.6% |
| FC(F)(F)Oc1cccc(-c2cnc3ccc(-c4ccncc4)nn23)c1 | enzyme activity, inhibitor, radiometric | 1 µM | activity vs control | 81% |
| CC(C)(C)c1nc(-c2cccc(NS(=O)(=O)c3c(F)cccc3F)c2F)c(-c2ccnc(N)n2)s1 | enzyme activity, inhibitor, radiometric | 1 µM | remaining activity | 68% |
| Cc1sc(C(=O)NC2COC2)cc1-n1cc(NC(=O)Nc2c(F)cccc2Cl)cn1 | enzyme activity, inhibitor | 10 µM | remaining activity | 106% |
| CC(C)(C)C(=O)c1sc(NC2CCCCC2)nc1N | enzyme activity, inhibitor | 10 µM | remaining activity | 88% |
| FC(F)c1nc2ccccc2n1-c1nc(N2CCOCC2)nc(N2CCOCC2)n1 | enzyme activity, inhibitor | 10 µM | remaining activity | 92% |
| CC1=C(C#N)C(c2ccc3c(c2)c(NC(=O)c2ccccc2C)nn3C)C(C#N)=C(C)N1 | cell-free assay, competition with immobilised ligand | 1 µM | remaining binding | 100% |
| Nc1nc(Nc2ccccc2)sc1C(=O)c1c(F)cccc1F | enzyme activity, inhibitor | 10 µM | remaining activity | 47% |
| COc1cc(/C=C/C(=O)CC(=O)/C=C/c2ccc(O)c(OC)c2)ccc1O | enzyme activity, inhibitor | 1 µM | activity vs control | 78% |
| COc1cc(-c2cc(-c3ccc(N4CCNCC4)cc3)cnc2C)cc(OC)c1OC | enzyme activity, inhibitor | 0.1 µM | inhibition | 1% |
| Cc1c(NC(=O)c2cc(C(N)=O)nc3cc(F)ccc23)c(C(F)(F)F)nn1Cc1ccc(C(C)(C)C)cc1 | cell-free assay, competition with immobilised ligand | 1 µM | remaining binding | 100% |

| SMILES | test | setting | measurement | value |
| --- | --- | --- | --- | --- |
| CC/C(=N\NC(=O)NCc1cccc(O)c1)c1ccc(O)c(C)c1O | enzyme activity, inhibitor | 0.1 µM | inhibition | 10.6% |
| C[C@@H]1CN(c2cc(-c3n[nH]c4ccc(OC5(C)CC5)cc34)ncn2)C[C@H](C)O1 | cell-free assay, competition with immobilised ligand | 0.1 µM | remaining binding | 97% |
| O=C(CSc1nc2nccnc2c(=O)n1CCc1ccccc1)Nc1nccs1 | enzyme activity, inhibitor | 10 µM | inhibition | 2% |
| CCN(CC)CCNC(=O)c1c(C)[nH]c(/C=C2\C(=O)Nc3ccc(F)cc32)c1C | enzyme activity, inhibitor | 0.3 µM | inhibition | -9% |
| CC(C)(O)[C@H]1CC[C@H](Nc2ccc3ncc(-c4cccc(C(F)(F)F)c4)n3n2)CC1 | enzyme activity, inhibitor | 1 µM | remaining activity | 98% |
| CNC(=O)c1cc(Oc2ccc(NC(=O)Nc3ccc(Cl)c(C(F)(F)F)c3)cc2)ccn1 | enzyme activity, inhibitor | 0.3 µM | inhibition | -11% |
| CN(c1ccnc(CNc2nc(Nc3ccc4c(c3)CC(=O)N4)ncc2C(F)(F)F)n1)S(C)(=O)=O | cell-free assay, competition with immobilised ligand | 1 µM | remaining binding | 52% |
| Cc1ccc(C(=O)NCc2ccsc2)cc1C#Cc1cn(C(C)C)c2ncnc(N)c12 | enzyme activity, inhibitor | 1 µM | activity vs control | 102% |
| Cc1[nH]c(/C=C2\C(=O)Nc3ccc(F)cc32)c(C)c1C(=O)N[C@H]1CCN(C(=O)N(C)C)C1 | enzyme activity, inhibitor | 0.1 µM | remaining activity | 109% |
| COc1cc2c(N3CCN(C(=O)Nc4ccc(OC(C)C)cc4)CC3)ncnc2cc1OCCCN1CCCCC1 | cell-free assay | 0.5 µM | remaining signal | 103% |
| CSc1nc(C)c(-c2ccnc(Nc3ccc(N4CCOCC4)cc3)c2)[nH]1 | enzyme activity, inhibitor | 10 µM | inhibition | -3.9% |
| CCC(=O)N[C@H]1CC[C@@H](C(=O)N(C)c2ccc(-c3nc4ccccc4o3)cc2)C1 | cell-free assay, competition with immobilised ligand | 1 µM | remaining binding | 100% |
| CS(=O)(=O)CCNCc1ccc(-c2ccc3ncnc(Nc4ccc(OCc5cccc(F)c5)c(Cl)c4)c3c2)o1 | cell-free assay | 0.5 µM | remaining signal | 89.9% |
| Cc1ccc(Nc2nccc(N(C)c3ccc4c(C)n(C)nc4c3)n2)cc1S(N)(=O)=O | enzyme activity, inhibitor | 10 µM | inhibition | 35% |
| Cc1ccc(NC(=O)c2ccc(C)c(C(F)(F)F)c2)cc1C#Cc1nn(C2CCC(O)CC2)c2ncnc(N)c12 (stereo not shown) | cell-free assay | 10 µM | remaining signal | 88% |
| COc1cc2ncnc(Nc3ccc(F)c(Cl)c3)c2cc1OCCCN1CCOCC1 | cell-free assay | 0.5 µM | remaining signal | 90.2% |
| CCN(CC)CCNC(=O)c1c(C)[nH]c(/C=C2\C(=O)Nc3ccc(F)cc32)c1C | enzyme activity, inhibitor | 0.1 µM | remaining activity | 90% |
